ChEMBL document CHEMBL3734675, “Synthesis, antimycobacterial and antibacterial activity of fluoroquinolone derivatives containing an 3-alkoxyimino-4-(cyclopropylanimo)methylpyrrolidine moiety” (2015)
≈ marks a conversion by molar mass, not a printed value.

Assays:
Assay type in all cases: functional
Streptococcus pneumoniae = experiment: Antibacterial activity against methicillin-resistant Streptococcus pneumoniae ATCC 19615 after 18 to 24 hrs by two-fold serial dilution method
Outline: (§1)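 Agar media, standard twofold serial dilution. MIC is the lowest concentration giving complete inhibition of bacterial growth after incubation at 35 °C for 18–24 h. Ciprofloxacin and levofloxacin were run as comparators.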

Pseudomonas aeruginosa [1] = experiment: Antibacterial activity against Pseudomonas aeruginosa 14-15 after 18 to 24 hrs by two-fold serial dilution method
Outline: (§2)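 Twofold serial dilution in agar media against Gram-positive and Gram-negative strains. Plates incubated at 35 °C for 18–24 h. MIC read as the lowest compound concentration giving complete inhibition of bacterial growth.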

[2] = system: Staphylococcus epidermidis; experiment: Antibacterial activity against methicillin-resistant Staphylococcus epidermidis 14-39 after 18 to 24 hrs by two-fold serial dilution method; outline: as §1
[3] = system: Staphylococcus epidermidis; experiment: Antibacterial activity against methicillin-sensitive Staphylococcus epidermidis 14-2 after 18 to 24 hrs by two-fold serial dilution method; outline: as §2
Escherichia coli [4] = experiment: Antibacterial activity against extended-spectrum beta-lactamase producing Escherichia coli 14-2 after 18 to 24 hrs by two-fold serial dilution method; outline: as §2
Pseudomonas aeruginosa [5] = experiment: Antibacterial activity against Pseudomonas aeruginosa 14-16 after 18 to 24 hrs by two-fold serial dilution method; outline: as §2
Pseudomonas aeruginosa [6] = experiment: Antibacterial activity against Pseudomonas aeruginosa 14-9 after 18 to 24 hrs by two-fold serial dilution method; outline: as §2
Pseudomonas aeruginosa [7] = experiment: Antibacterial activity against Pseudomonas aeruginosa 14-14 after 18 to 24 hrs by two-fold serial dilution method; outline: as §2
[8] = system: Mycobacterium tuberculosis; experiment: Antimycobacterial activity against Mycobacterium tuberculosis H37Rv ATCC 27294 incubated for 7 days by microplate Alamar Blue assay; conditions: H37Rv ATCC 27294, 168 h
Outline: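 Fluorescence read-out. MIC is the lowest concentration that reduces fluorescence by at least 90% relative to the mean of replicate bacterium-only controls. Isoniazid and rifampicin were included as reference drugs.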

Pseudomonas aeruginosa [9] = experiment: Antibacterial activity against Pseudomonas aeruginosa ATCC 27853 after 18 to 24 hrs by two-fold serial dilution method; outline: as §2
Enterococcus faecalis [10] = experiment: Antibacterial activity against Enterococcus faecalis 14-2 after 18 to 24 hrs by two-fold serial dilution method; outline: as §2
[11] = system: Staphylococcus epidermidis; experiment: Antibacterial activity against methicillin-resistant Staphylococcus epidermidis 14-21 after 18 to 24 hrs by two-fold serial dilution method; outline: as §1
Enterococcus faecalis [12] = experiment: Antibacterial activity against Enterococcus faecalis 14-1 after 18 to 24 hrs by two-fold serial dilution method; outline: as §2
[13] = system: Staphylococcus epidermidis; experiment: Antibacterial activity against methicillin-resistant Staphylococcus epidermidis 14-37 after 18 to 24 hrs by two-fold serial dilution method; outline: as §1
Enterococcus faecium [14] = experiment: Antibacterial activity against Enterococcus faecium 14-5 after 18 to 24 hrs by two-fold serial dilution method; outline: as §2
Staphylococcus aureus [15] = experiment: Antibacterial activity against methicillin-sensitive Staphylococcus aureus 14-1 after 18 to 24 hrs by two-fold serial dilution method; outline: as §2
Klebsiella pneumoniae [16] = experiment: Antibacterial activity against Klebsiella pneumoniae 14-1 after 18 to 24 hrs by two-fold serial dilution method; outline: as §2
Enterococcus faecium [17] = experiment: Antibacterial activity against Enterococcus faecium 14-6 after 18 to 24 hrs by two-fold serial dilution method; outline: as §2
Staphylococcus aureus [18] = experiment: Antibacterial activity against methicillin-resistant Staphylococcus aureus 14-5 after 18 to 24 hrs by two-fold serial dilution method; outline: as §1
Klebsiella pneumoniae [19] = experiment: Antibacterial activity against extended-spectrum beta-lactamase producing Klebsiella pneumoniae 14-18 after 18 to 24 hrs by two-fold serial dilution method; outline: as §2
Staphylococcus aureus [20] = experiment: Antibacterial activity against Staphylococcus aureus CMCC 26003 after 18 to 24 hrs by two-fold serial dilution method; outline: as §2
Klebsiella pneumoniae [21] = experiment: Antibacterial activity against Klebsiella pneumoniae 14-4 after 18 to 24 hrs by two-fold serial dilution method; outline: as §2
Staphylococcus aureus [22] = experiment: Antibacterial activity against methicillin-resistant Staphylococcus aureus 14-4 after 18 to 24 hrs by two-fold serial dilution method; outline: as §1
Staphylococcus aureus [23] = experiment: Antibacterial activity against methicillin-sensitive Staphylococcus aureus 14-4 after 18 to 24 hrs by two-fold serial dilution method; outline: as §2
Staphylococcus aureus [24] = experiment: Antibacterial activity against methicillin-sensitive Staphylococcus aureus 14-3 after 18 to 24 hrs by two-fold serial dilution method; outline: as §2
Escherichia coli [25] = experiment: Antibacterial activity against Escherichia coli 14-1 after 18 to 24 hrs by two-fold serial dilution method; outline: as §2
Klebsiella pneumoniae [26] = experiment: Antibacterial activity against extended-spectrum beta-lactamase producing Klebsiella pneumoniae 14-17 after 18 to 24 hrs by two-fold serial dilution method; outline: as §2
[27] = system: Staphylococcus epidermidis; experiment: Antibacterial activity against methicillin-resistant Staphylococcus epidermidis 14-22 after 18 to 24 hrs by two-fold serial dilution method; outline: as §1
Escherichia coli [28] = experiment: Antibacterial activity against Escherichia coli 14-2 after 18 to 24 hrs by two-fold serial dilution method; outline: as §2
Escherichia coli [29] = experiment: Antibacterial activity against Escherichia coli ATCC 25922 after 18 to 24 hrs by two-fold serial dilution method; outline: as §2
Enterococcus faecium [30] = experiment: Antibacterial activity against Enterococcus faecium 14-2 after 18 to 24 hrs by two-fold serial dilution method; outline: as §2
Klebsiella pneumoniae [31] = experiment: Antibacterial activity against Klebsiella pneumoniae 14-2 after 18 to 24 hrs by two-fold serial dilution method; outline: as §2
Klebsiella pneumoniae [32] = experiment: Antibacterial activity against extended-spectrum beta-lactamase producing Klebsiella pneumoniae 14-19 after 18 to 24 hrs by two-fold serial dilution method; outline: as §2
Escherichia coli [33] = experiment: Antibacterial activity against extended-spectrum beta-lactamase producing Escherichia coli 14-1 after 18 to 24 hrs by two-fold serial dilution method; outline: as §2
Klebsiella pneumoniae [34] = experiment: Antibacterial activity against Klebsiella pneumoniae 14-3 after 18 to 24 hrs by two-fold serial dilution method; outline: as §2

Structure (SMILES) | MIC (Streptococcus pneumoniae) | MIC (Pseudomonas aeruginosa [1]) | MIC [2] | MIC [3] | MIC (Escherichia coli [4]) | MIC (Pseudomonas aeruginosa [5]) | MIC (Pseudomonas aeruginosa [6]) | MIC (Pseudomonas aeruginosa [7]) | MIC90 [8] | MIC (Pseudomonas aeruginosa [9]) | MIC (Enterococcus faecalis [10]) | MIC [11] | MIC (Enterococcus faecalis [12]) | MIC [13] | MIC (Enterococcus faecium [14]) | MIC (Staphylococcus aureus [15]) | MIC (Klebsiella pneumoniae [16]) | MIC (Enterococcus faecium [17]) | MIC (Staphylococcus aureus [18]) | MIC (Klebsiella pneumoniae [19]) | further results
Nc1nc(-n2cc(C(=O)O)c(=O)c3cc(F)c(N4C/C(=N/OCc5ccccc5)C(CNC5CC5)C4)nc32)c(F)cc1F (centres undefined) | 16 µg/mL (≈ 27 µM) | 128 µg/mL (≈ 216 µM) | 64 µg/mL (≈ 108 µM) | 128 µg/mL (≈ 216 µM) | > 128 µg/mL | 128 µg/mL (≈ 216 µM) | 128 µg/mL (≈ 216 µM) | 128 µg/mL (≈ 216 µM) | > 32 µg/mL | 128 µg/mL (≈ 216 µM) | 8 µg/mL (≈ 13.5 µM) | 64 µg/mL (≈ 108 µM) | 64 µg/mL (≈ 108 µM) | 128 µg/mL (≈ 216 µM) | 64 µg/mL (≈ 108 µM) | 16 µg/mL (≈ 27 µM) | 64 µg/mL (≈ 108 µM) | 128 µg/mL (≈ 216 µM) | 8 µg/mL (≈ 13.5 µM) | > 128 µg/mL | MIC (Staphylococcus aureus [20]): 0.015 µg/mL (≈ 0.0253 µM); MIC (Klebsiella pneumoniae [21]): > 128 µg/mL; MIC (Staphylococcus aureus [22]): 64 µg/mL (≈ 108 µM); MIC (Staphylococcus aureus [23]): 32 µg/mL (≈ 53.9 µM); MIC (Staphylococcus aureus [24]): 32 µg/mL (≈ 53.9 µM); MIC (Escherichia coli [25]): > 128 µg/mL; MIC (Klebsiella pneumoniae [26]): 128 µg/mL (≈ 216 µM); MIC [27]: 128 µg/mL (≈ 216 µM); MIC (Escherichia coli [28]): > 128 µg/mL; MIC (Escherichia coli [29]): 8 µg/mL (≈ 13.5 µM); MIC (Enterococcus faecium [30]): 64 µg/mL (≈ 108 µM); MIC (Klebsiella pneumoniae [31]): 128 µg/mL (≈ 216 µM); MIC (Klebsiella pneumoniae [32]): 128 µg/mL (≈ 216 µM); MIC (Escherichia coli [33]): 64 µg/mL (≈ 108 µM); MIC (Klebsiella pneumoniae [34]): > 128 µg/mL
NNC(=O)c1ccncc1 [ISONIAZID] |  |  |  |  |  |  |  |  | 0.05 µg/mL (≈ 0.365 µM) |  |  |  |  |  |  |  |  |  |  |  | 
CO/N=C1/CN(c2c(F)cc3c(=O)c(C(=O)O)cn(C4CC4)c3c2OC)CC1CNC1CC1 (centres undefined) | 64 µg/mL (≈ 140 µM) | 128 µg/mL (≈ 279 µM) | > 128 µg/mL | > 128 µg/mL | > 128 µg/mL | 128 µg/mL (≈ 279 µM) | 128 µg/mL (≈ 279 µM) | 128 µg/mL (≈ 279 µM) | > 32 µg/mL | 128 µg/mL (≈ 279 µM) | 64 µg/mL (≈ 140 µM) | > 128 µg/mL | > 128 µg/mL | > 128 µg/mL | > 128 µg/mL | > 128 µg/mL | > 128 µg/mL | > 128 µg/mL | > 128 µg/mL | > 128 µg/mL | MIC (Staphylococcus aureus [20]): 8 µg/mL (≈ 17.4 µM); MIC (Klebsiella pneumoniae [21]): > 128 µg/mL; MIC (Staphylococcus aureus [23]): > 128 µg/mL; MIC (Staphylococcus aureus [24]): > 128 µg/mL; MIC (Escherichia coli [25]): > 128 µg/mL; MIC (Klebsiella pneumoniae [26]): > 128 µg/mL; MIC [27]: > 128 µg/mL; MIC (Escherichia coli [28]): > 128 µg/mL; MIC (Escherichia coli [29]): 32 µg/mL (≈ 69.8 µM); MIC (Enterococcus faecium [30]): > 128 µg/mL; MIC (Klebsiella pneumoniae [31]): > 128 µg/mL; MIC (Klebsiella pneumoniae [32]): > 128 µg/mL; MIC (Escherichia coli [33]): 128 µg/mL (≈ 279 µM); MIC (Klebsiella pneumoniae [34]): > 128 µg/mL
C[C@H]1COc2c(N3C/C(=N/OCc4ccccc4)C(CNC4CC4)C3)c(F)cc3c(=O)c(C(=O)O)cn1c23 (some centres undefined) | 0.125 µg/mL (≈ 0.24 µM) | 64 µg/mL (≈ 123 µM) | 4 µg/mL (≈ 7.68 µM) | 8 µg/mL (≈ 15.4 µM) | > 64 µg/mL | 32 µg/mL (≈ 61.5 µM) | 16 µg/mL (≈ 30.7 µM) | 64 µg/mL (≈ 123 µM) |  | 32 µg/mL (≈ 61.5 µM) | 0.5 µg/mL (≈ 0.961 µM) | 8 µg/mL (≈ 15.4 µM) | 16 µg/mL (≈ 30.7 µM) | 2 µg/mL (≈ 3.84 µM) | 8 µg/mL (≈ 15.4 µM) | 2 µg/mL (≈ 3.84 µM) | 32 µg/mL (≈ 61.5 µM) | 16 µg/mL (≈ 30.7 µM) | 4 µg/mL (≈ 7.68 µM) | 32 µg/mL (≈ 61.5 µM) | MIC (Staphylococcus aureus [20]): < 0.008 µg/mL; MIC (Klebsiella pneumoniae [21]): 64 µg/mL (≈ 123 µM); MIC (Staphylococcus aureus [22]): 4 µg/mL (≈ 7.68 µM); MIC (Staphylococcus aureus [23]): 0.06 µg/mL (≈ 0.115 µM); MIC (Staphylococcus aureus [24]): 0.125 µg/mL (≈ 0.24 µM); MIC (Escherichia coli [25]): > 64 µg/mL; MIC (Klebsiella pneumoniae [26]): 32 µg/mL (≈ 61.5 µM); MIC [27]: 4 µg/mL (≈ 7.68 µM); MIC (Escherichia coli [28]): > 64 µg/mL; MIC (Escherichia coli [29]): 1 µg/mL (≈ 1.92 µM); MIC (Enterococcus faecium [30]): 4 µg/mL (≈ 7.68 µM); MIC (Klebsiella pneumoniae [31]): 64 µg/mL (≈ 123 µM); MIC (Klebsiella pneumoniae [32]): 64 µg/mL (≈ 123 µM); MIC (Escherichia coli [33]): 2 µg/mL (≈ 3.84 µM); MIC (Klebsiella pneumoniae [34]): 64 µg/mL (≈ 123 µM)
